This is a sample that favours compounds with a hit; in the whole collection about 4.8% have one here.
Jurkat NFkB inh: inhibitors of the PMA/ionomycin-induced NF-kB reporter in Jurkat cells; AID 435003; inhibition, % at 4 µM; PMA/ionomycin-induced NF-kB luciferase reporter, luminescence; actives 0.53% (n = 330,000); in the data active = inhibition above about 50%
T cruzi repl: T. cruzi replication inhibition | inhibition, % (test concentration not listed) | T. cruzi beta-gal in NIH3T3, luminescence, 90 h | actives 1.4% (n = 300,000);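 active = mean inhibition across valid replicates above about 55%, limit read from the data; inconclusive = mean below that limit but half or more replicates reach it; inactive = mean below it, under half of replicates reach it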;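 note: signal also drops with host cell toxicity which is not excluded here; 0% = plate median of DMSO wells and 100% = zero luminescence signal; higher percent means less beta-gal luminescence so fewer parasites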
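Test system: β-gal T. cruzi (Tulahuen C4) inside NIH/3T3 cells / Quantity: 5,000 cells/well / Measured by: luminescence from GalScreen with 0.05% NP40, read after 60 min / Medium: DMEM plus 2% FBS / Measure: parasite load inhibition, % / Reagent: Tulahuen C4 trypomastigotes, 5000/well / Schedule: co-culture of at least 90 h after 3 h attachment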
HSF1 inhib: HSF1 inhibition; NIH3T3-HGL HSE-luciferase, MG132-induced, luminescence 8 h; active compounds read low; activity change, negative = inhibition, % at 7.5 µM (by protocol); actives 0.77% (n = 300,000); AID 2098;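 active = more than half of replicate wells show activity change below -50%, luminescence cut by over half; inconclusive = some wells, but at most half, below -50%; inactive = no replicate well below -50%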;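 note: luciferase reports HSF-1 transcriptional activity via heat shock element; 0% = median of DMSO wells and -100% = zero luminescence signal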
HSF-1 act: increases HSF-1 driven luciferase reporter signal. NIH3T3-HGL HSF-1 luciferase reporter, MG132, 8 h; 100% = twice DMSO control signal. actives 1.7% (n = 300,000). activation, % at 9 µM;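 active = mean replicate activation of at least 50% with a set share of replicates each reaching 50%; inconclusive = only one of those two conditions met; inactive = mean below 50% and too few replicates reaching it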;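 note: 0% = median of the neutral control wells and 100% = twice that signal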
GPR7 antagonist: antagonists of human GPR7 (neuropeptides B/W receptor 1) | P48145 | GPR7-expressing cells, fluorescence antagonist assay | inhibition, % at 4.4 µM | actives 1.1% (n = 290,000); in the data active = inhibition above about 16%, passing the limit was not always enough;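 note: cells stimulated with the agonist NPW; 0% = agonist with vehicle and 100% = vehicle without agonist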
Target sequence (P48145 whole entry, looked up): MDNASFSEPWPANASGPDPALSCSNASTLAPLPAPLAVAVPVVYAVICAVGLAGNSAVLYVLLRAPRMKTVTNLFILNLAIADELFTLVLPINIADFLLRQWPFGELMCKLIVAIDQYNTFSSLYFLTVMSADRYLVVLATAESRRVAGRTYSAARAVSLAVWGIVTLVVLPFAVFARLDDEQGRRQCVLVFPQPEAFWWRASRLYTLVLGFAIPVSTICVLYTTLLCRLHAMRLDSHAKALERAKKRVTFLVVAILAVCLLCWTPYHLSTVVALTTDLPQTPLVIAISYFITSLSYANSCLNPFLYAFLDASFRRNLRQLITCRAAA
697 NFkB inh: inhibitors of the PMA/ionomycin-induced NF-kB reporter in 697 B cells | 697 B-cell NF-kB luciferase reporter, 16 h | inhibition, % at 4 µM | actives 0.33% (n = 330,000) | AID 435022; in the data active = inhibition above about 35%
Numbers without * were called inactive; ? = inconclusive; / = no result shown.

SMILES | Jurkat NFkB inh | T cruzi repl | HSF1 inhib | HSF-1 act | GPR7 antagonist | 697 NFkB inh
COc1cc(/C=N/Nc2nc(Nc3ccccc3)nc(N3CCCCC3)n2)ccc1OCC(=O)O | -9 | 26 | -30 | -29 | -3 | -19
O=C(c1c[nH]c2ccccc12)N1CCN(Cc2ccccc2)CC1 | -12 | -5 | -1 | -16 | 18* | -12
CCOc1ccccc1OCC(=O)Nc1cc(S(=O)(=O)N2CCCCC2)ccc1N1CCN(CC)CC1 | 8 | 46 | -3 | -9 | / | -11
Cc1cnc(C(=O)OCC(=O)N2CC(C)CC(C)C2)cn1 (stereo not given) | -7 | / | / | / | / | 4
CCn1cc(C(=O)NCc2ccco2)c(=O)c2cc(S(=O)(=O)N3CCc4ccccc4C3)ccc21 | 9 | 56* | 8 | 1 | -6 | 4
O=C(O)c1cccc(Nc2ccncc2[N+](=O)[O-])c1 | 7 | -11 | -2 | -16 | -5 | 19
CCCC(=O)NC1=C(Cl)C(=O)c2ccccc2C1=O | / | / | 91* | 91* | / | /
CC(=O)n1cc(Nc2ccccc2C(=O)O)c2ccccc21 | -8 | -19 | -7 | 3 | -9 | 2
O/N=C/c1ccccc1OCc1ccccc1Cl | -4 | 9 | 10 | 33 | 3 | -29
O=C(CCCc1ccccc1)N1CCc2ccccc21 | -127 | -7 | 30 | 59* | 10 | -192
CCN1CCN(c2ccc(S(=O)(=O)N3CCCCC3)cc2NC(=O)c2cccc(C(F)(F)F)c2)CC1 | 5 | 68* | -2 | -7 | / | -43
c1nc2sc3c(c2c2nnnn12)CCCC3 | 6 | 3 | -24 | -25 | 18* | -6
COc1ccc(-c2cn(-c3ccc(OC)cc3)c3[n+]2-c2ccccc2CC3)cc1 | 40 | 37 | 0 | -14 | 24* | 27
Cc1nnc(C)c2c(C)n(C(c3ccccc3)c3ccccc3)c(C)c12 | 2 | 59* | -2 | -2 | 0 | 2
Oc1ccc(-c2nccc(-c3ccc(Cl)cc3Cl)n2)cc1 | 11 | 79* | 2 | 13 | -15 | 2
COc1ccc(/C=C/C(=O)N(C(C)C)C(C)C)cc1Br | -19 | 24 | 55 | 99* | -7 | -14
Cc1cc(O)c(S(=O)(=O)c2ccccc2)c(C)c1NS(=O)(=O)c1ccccc1 | -8 | 16 | 4 | 0 | -8 | -16
CCN(CC)S(=O)(=O)c1cc(C(=O)n2cccn2)c(Cl)cc1Cl | 4 | 10 | 5 | 18 | 19* | 7
Nc1c(C(=O)NC2CCCC2)sc2nc(-c3cccs3)ccc12 | -1 | 15 | 48 | 56* | 2 | 6
CSCCC(NC(=O)CCC(=O)OCC(=O)[C@@]1(O)CCC2[C@@H]3CCC4=CC(=O)C=C[C@]4(C)C3[C@@H](O)C[C@@]21C)C(=O)O (stereo not given in full) | 21 | 0 | -52* | -59 | -5 | -1
O=C(c1ccc(-c2cccc(Cl)c2Cl)o1)N1CCOCC1 | -116 | -7 | 16 | ? | 2 | -117
Clc1ccc(-n2ncc3c(NCc4ccccn4)ncnc32)cc1 | -50 | -3 | 10 | -3 | 7 | -52
O=C(Cc1ccccc1[N+](=O)[O-])NCc1ccc(Cl)cc1Cl | -74 | -2 | 39 | 81* | 2 | -69
CCN(CC)c1ccc(/C=N/NC(=O)c2ccco2)c(O)c1 | 36 | 61* | 12 | 14 | -3 | -182
CNC(=O)c1cc2c(ccc3ccccc32)o1 | -29 | 9 | 30 | 58* | -9 | -10
SMILES | Jurkat NFkB inh | T cruzi repl | HSF1 inhib | HSF-1 act | GPR7 antagonist | 697 NFkB inh
COc1cccc(CN(C)C(=O)c2ccc(COc3ccc(Cl)cc3)cc2)c1OC | -39 | 39 | 31 | 55* | -3 | -19
CCc1ccc(N2CC(C(=O)N/N=C/c3cc([N+](=O)[O-])ccc3O)CC2=O)cc1 (stereo not given) | 5 | -4 | -55* | -58 | -2 | 0
COc1ccccc1N(CC(=O)NCCSCc1cccc(C)c1)S(=O)(=O)c1ccccc1 | -15 | 15 | -2 | -18 | -4 | -12
CCn1c(SCc2ccccc2Cl)nc2nc3c(cc2c1=O)CCCC3 | / | 42 | -8 | 15 | 4 | /
O=c1c2cc(N3CCOCC3)ccc2[nH]c(=S)n1Cc1ccc(Cl)cc1 | -48 | -2 | 17 | 56* | -14 | -129
Cc1ccc(S(=O)(=O)Nc2ccc(NC(=O)c3c(F)c(F)c(F)c(F)c3F)cc2)cc1 | 12 | 9 | 4 | 15 | 78* | 18
CSc1cccc(CN2CCCC(CNC(=O)c3ccc(F)cc3)C2)c1 (stereo not given) | 18 | 43 | 3 | 6 | -12 | 11
O=Cc1ccc(OC(=O)/C=C/c2ccccc2)cc1 | -4 | 1 | 15 | 24 | 7 | 7
OC(COc1ccc(OCc2ccccc2)cc1)CN1CCCCC1 (stereo not given) | -61 | 56* | 22 | 8 | 3 | -2
CNc1nc(N/N=C/c2cc3c(cc2[N+](=O)[O-])OCO3)nc(Nc2ccccc2)n1 | -14 | 72* | -8 | -6 | -12 | -19
CCCNC(=O)c1cccc(Br)c1 | -11 | -13 | -6 | -3 | 3 | 16
O=C(Nc1ccc(N2CCCC2)cc1)c1ccc([N+](=O)[O-])cc1Cl | -16 | 21 | 0 | 4 | -10 | -33
COc1ccc(C2NC(=S)N(c3ccccc3)C(C)=C2C(=O)Nc2ccccc2)cc1 (stereo not given) | 7 | 2 | 0 | -9 | -10 | -1
Cc1ccc(CNC(=O)CSc2nc3c(sc4ccccc43)c(=O)n2CCCN2CCCC2)cc1 | -15 | 64* | 8 | 19 | -8 | -19
COCCN(Cc1ccccc1)C(=S)Nc1ccc(Cl)cc1 | 6 | -3 | -54* | -63 | 6 | 9
COC(=O)c1[nH]c2ccc(Br)cc2c1NC(=O)CN1CCCc2ccccc21 | -20 | 29 | 38 | 57* | -14 | -11
CC1(C)CC2CC(C)(CN2C(=O)c2ccc([N+](=O)[O-])cc2[N+](=O)[O-])C1 (stereo not given) | 7 | 97* | 2 | 3 | 0 | -1
COc1ccc(NS(=O)(=O)c2cccc(C(=O)NC3CCN(Cc4ccccc4)CC3)c2)cc1 | 15 | 63* | 1 | -7 | 10 | -46
CCn1c(C)nc2cc(C(=O)NNC(=S)Nc3ccccc3)ccc21 | -115 | 7 | -67* | -68 | -13 | -216
Nc1nc(N)c(N=O)c(OCC2CCCCC2)n1 | 4 | 21 | 2 | -9 | -24 | -13
CN(C)CCCSc1nc2ccccc2s1 | -5 | 71* | -1 | -2 | 2 | -7
COc1cc(C2c3cc4c(cc3OC(NCc3ccccc3)C2C)OCO4)cc(OC)c1OC (stereo not given) | / | / | 34 | 34 | / | /
Cc1ccc(NC(=O)NNc2cccc(Cl)n2)cc1 | / | 4 | -6 | 13 | -18 | /
CC(OC(=O)c1ccc(S(=O)(=O)NCc2ccco2)cc1)C(=O)Nc1ccccc1 (stereo not given) | 12 | / | / | / | / | 3
COc1ccc(S(=O)(=O)N2CCN(C(=O)CCCN3C(=O)NC4(CCCC4)C3=O)CC2)cc1 | 17 | / | / | / | / | 5

Screens (PubChem BioAssay)
